From ChEMBL document CHEMBL1125673, “Synthesis and antiretrovirus properties of 5'-isocyano-5'-deoxythymidine, 5'-isocyano-2',5'-dideoxyuridine, 3'-azido-5'-isocyano-3',5'-dideoxythymidine, and 3'-azido-5'-isocyano-2',3',5'-trideoxyuridine” (J Med Chem, 1991) come the findings set out here.

Test [1] deals with Human immunodeficiency virus 1. Description: Concentration of compound required to inhibit HIV-1 replication in MT-4 cells by 50%. Format: functional, organism-based. The conditions noted are these: Human immunodeficiency virus 1, MT4. The essentials: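 HIV-1 strain HTLV-III_B infection of human MT-4 lymphocytes; EC50 is the compound concentration that inhibits virus-induced cytopathogenicity by 50%.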

Another test has as its system MT4. Description: Concentration of compound required to reduce MT-4 cells viability by 50%. Format: functional. Conditions: Homo sapiens. The essentials:
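Uninfected human MT-4 lymphocyte cultures exposed to compound; CC50 is the concentration that lowers cell viability by 50%.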

A further test deals with C3H/3T3. The test can be described thus: Concentration of compound required to inhibit […] MSV-induced transformation of C3H/3T3 cells by 50%. It is filed as functional, cell-based. Conditions: Mus musculus. The essentials:
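Moloney murine sarcoma virus (MSV) infection of murine embryo fibroblast C3H/3T3 cells; EC50 is the compound concentration that inhibits MSV-induced cell transformation by 50%.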

Test [2] can be described thus: Minimal inhibitory concentration was measured as compound concentration that causes a microscopically visible alteration of C3H cell morphology. Format: functional. The conditions noted are these: Mus musculus. The essentials:
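C3H murine embryo fibroblasts exposed to compound and examined by microscope; the minimal inhibitory concentration is the lowest level giving a visible change in cell morphology.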

Values after ≈ are worked out from the molar mass of the structure shown.

Consider `[C-]#[N+]C[C@H]1OC(n2cc(C)c(=O)[nH]c2=O)C[C@H]1N=[N+]=[N-]` (stereo partly specified), for which, in test [1], the EC50 is more than 40 µM. For the same compound, in the test with MT4, half-maximal cytotoxicity (CC50) was put at 122 µM.
In test [1], `[C-]#[N+]C[C@H]1OC(n2ccc(=O)[nH]c2=O)C[C@H]1N=[N+]=[N-]` (stereo partly specified) showed an EC50 of more than 40 µM. Further, the midpoint of cytotoxicity with MT4, the CC50, lay at 104 µM.
Take `[C-]#[N+]C[C@H]1OC(n2ccc(=O)[nH]c2=O)C[C@H]1O` (stereo partly specified): the EC50 is more than 3.2 µM in the test with C3H/3T3 and more than 200 µM in test [1]. The compound also gave a CC50 in the test with MT4 of 125 µM. This compound gave an MIC in test [2] of 3.2 µM (≈ 0.759 µg/mL).
The corresponding values for `[C-]#[N+]C[C@H]1OC(n2cc(C)c(=O)[nH]c2=O)C[C@H]1O` (stereo partly specified) are more than 3.2 µM, more than 200 µM, 144 µM and 3.2 µM (≈ 0.804 µg/mL).
With `Cc1cn([C@H]2C[C@H](N=[N+]=[N-])[C@@H](CO)O2)c(=O)[nH]c1=O` [ZIDOVUDINE], the half-maximal effective concentration (EC50) in the test on C3H/3T3 stood at 0.02 µM; in test [1] it was 0.004 µM. This compound also gave a CC50 with MT4 of 20 µM. Also, in test [2], the MIC is more than 400 µM.

Broadly, the EC50 is the concentration needed to bring the measured effect to its halfway point. Low values mean an effect from little substance, high ones a need for much substance. Usually CC50 stands for the concentration that lowers cell viability or growth by half. A high value points to better tolerance by the cells.
